From PubChem BioAssay
SIAE primary = blocks human sialic acid acetylesterase | Q9HAT2 | SIAE FP-Rh probe binding, fluorescence polarization | inhibition, % at 9.66 µM | 370,000 compounds, 0.69% hits;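 active = inhibition above a cutoff: mean of compounds within the control limits plus 3 SD of those, cut at about 17% in these data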;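 also: 0% = plate median of compound wells and 100% = probe without SIAE protein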
Target sequence (Q9HAT2 whole entry, looked up): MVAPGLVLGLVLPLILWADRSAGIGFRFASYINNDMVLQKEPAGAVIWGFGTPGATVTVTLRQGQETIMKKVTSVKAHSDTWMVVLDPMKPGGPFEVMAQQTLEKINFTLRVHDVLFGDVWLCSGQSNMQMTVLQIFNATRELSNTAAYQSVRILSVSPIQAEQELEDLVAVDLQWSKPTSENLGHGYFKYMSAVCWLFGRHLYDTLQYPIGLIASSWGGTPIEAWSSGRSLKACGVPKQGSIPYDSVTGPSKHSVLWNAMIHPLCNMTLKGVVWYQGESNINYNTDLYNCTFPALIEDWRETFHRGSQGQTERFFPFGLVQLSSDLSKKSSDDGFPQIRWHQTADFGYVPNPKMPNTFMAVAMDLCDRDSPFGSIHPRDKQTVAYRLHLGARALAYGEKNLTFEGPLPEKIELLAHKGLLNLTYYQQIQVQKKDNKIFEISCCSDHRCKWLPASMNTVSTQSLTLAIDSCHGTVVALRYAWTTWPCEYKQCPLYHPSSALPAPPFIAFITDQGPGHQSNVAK
PRMT1 FP inh = blocks human protein arginine methyltransferase 1; Q99873; recombinant PRMT1, activity-based probe fluorescence polarization; inhibition, % at 2.79 µM; 370,000 compounds, 1.3% hits;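 active = inhibition above about 21% made by adding two undisclosed values, limit read from the data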
ABHD4 inh = ABHD4 (mouse) inhibition, primary FP screen | Q8VD66 | purified mABHD4, FP-Rh probe fluorescence polarization | inhibition, % at 8.92 µM | 370,000 compounds, 0.54% hits | AID 720543;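 active = inhibition exceeding the mean over every tested compound plus 3 SD, cut at about 30% in these data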;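 also: 0% = plate median of compound wells and 100% = S159A mutant with DMSO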
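System: mouse ABHD4 enzyme, wild type / Medium: HEPES pH 7.0, NaCl, Pluronic buffer / Reagent: FP-Rh activity-based fluorescent probe / Control set: S159A mutant high control, sample median low control / Detection: fluorescence polarization with parallel and perpendicular emission, 525/598 nm / Schedule: 45 min + 60 min at 25 °C / Compound dosing: 8.92 µM, single dose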
rCAG RNA binder = molecules binding r(CAG) RNA repeats. AID 651821. inhibition, % at 3 µM. 370,000 compounds, 1.3% hits. r(CAG) RNA repeat, TO-PRO-1 dye displacement fluorescence;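 active = inhibition above the plate cutoff, the mean of all test compounds on that plate plus 3 SD, cut at about 35% in these data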;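 also: 0% = DMSO alone and 100% = 100 µM mitoxantrone as full dye displacement; higher means more dye released from RNA so lower well fluorescence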
TCR CD3 inh = blocks the human TCR-CD3 interaction; TAMRA-labeled TCR probe fluorescence, biochemical; inhibition, % at 9.4 µM; 360,000 compounds, 0.37% hits; AID 651800; in the data active = inhibition above about 19%;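 also: recombinant mutant TCR 2C K166C tagged with TAMRA read by polarization; 0% = receptor in buffer alone and 100% = receptor with positive control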
SIAE inh conf = human SIAE inhibition, confirmation | shares compounds with SIAE primary | SIAE FP-Rh activity-based probe, fluorescence polarization | inhibition, % at 9.66 µM | 2,300 compounds, 13% hits | AID 1117263;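 active = mean inhibition of the replicates above the hit cutoff set in the primary screen, cut at about 17% in these data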;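 also: 0% = SIAE with DMSO and probe and 100% = probe without SIAE; inhibitors lower polarization as more probe stays unbound to SIAE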
An asterisk follows results filed as active; . = no result shown. Shown are actives, neighbours in structure and some others; about 3.3% of the full set was active somewhere.

SMILES | SIAE primary | PRMT1 FP inh | ABHD4 inh | rCAG RNA binder | TCR CD3 inh | SIAE inh conf
Cc1ccc(-n2c(SCC(=O)Nc3ccccc3-c3ccccc3)nnc2-c2ccccn2)cc1 | 0.0 | -0.9 | 1.1 | 3.1 | . | .
Cc1cc(C)cc(N2C(=O)C3C4C=CC(C4)C3C2=O)c1 (stereo unspecified) | 18.6* | -1.4 | 2.4 | -0.1 | 1.8 | -1.4
O=C(Cn1cnc2c(cnn2-c2ccccc2)c1=O)c1ccc(Cl)cc1 | 38.8* | -1.7 | 9.7 | -0.3 | -5.3 | -0.5
COc1ccc(Cl)cc1NC(=S)NCCc1ccc(S(N)(=O)=O)cc1 | 36.5* | -0.7 | -3.3 | 4.8 | 5.5 | 2.0
CCCn1c(Nc2ccccc2C)nc2ccccc21 | 37.5* | 1.0 | 4.0 | -4.4 | -6.1 | -2.7
COc1ccc2c(Cl)c(C(=O)N/N=C/c3c(C)[nH]c4ccccc34)sc2c1 | 23.3* | -1.4 | 7.4 | 27.6 | -8.1 | 10.2
COc1cccc(/C=N/Nc2nc(Nc3ccc([N+](=O)[O-])cc3)nc(N3CCCC3)n2)c1O | 19.0* | 3.8 | 7.9 | 9.9 | -2.1 | -7.9
Cc1ccc(-c2nnc(SCC(=O)NN=Cc3c[nH]c4ccccc34)n2-c2ccccc2)cc1 | 3.0 | -0.1 | -3.0 | 8.2 | . | .
O=C(N[C@@H]1C[C@@H]2O[C@@H](CO)CC[C@@H]2O[C@@H]1CCc1ccc(-c2ccccc2)cc1)c1cnccn1 | -7.1 | 7.0 | -11.8 | 6.4 | . | .
Cc1ccc(-c2cc(-c3ccco3)c3c(N)c(C(=O)NN)oc3n2)cc1 | 28.2* | -1.1 | 15.3 | 17.7 | 15.5 | 44.9*
CC(C)(C)N1Cc2nnn(Cc3ccccc3)c2-c2cc(N3CCCC3)ccc2S1(=O)=O | -1.3 | -1.5 | 23.5 | 3.9 | . | .
Cn1c(=O)c2cc(S(=O)(=O)N3CCN(Cc4ccccc4)CC3)ccc2n(C)c1=O | 3.9 | -3.0 | 3.0 | 4.1 | . | .
COc1ccc(/C=N/NC(=O)c2cc3cc(OC)c(OC)cc3[nH]2)cc1 | 4.6 | -0.7 | 22.8 | 0.2 | 2.0 | .
CC(C)N(C(=O)Cn1c(=O)oc2ccccc21)c1ccccc1 | 21.7* | -3.3 | -2.6 | -3.3 | 12.1 | -1.5
COc1ccc(NC(=O)CN2C(=O)C(C)Oc3ccc(C)cc32)cc1 (stereo unspecified) | 20.7* | -0.7 | 3.1 | -0.4 | -2.1 | 7.1
Nc1ncnc(Sc2ccccc2)c1[N+](=O)[O-] | -0.3 | 11.5 | 2.1 | 4.7 | -1.6 | .
COCCCNc1nc2c(c(=O)[nH]c(=O)n2C)n1CC(O)COc1ccccc1 (stereo unspecified) | 1.1 | 0.5 | -0.9 | -5.3 | 8.7 | .
N#CC(=C1C=C(Br)C(=NO)C=C1Cl)c1ccc(Cl)cc1 | 32.8* | 14.1 | 18.9 | 19.7 | 4.0 | 50.3*
C=CCNc1nc(NCc2cccc(OC)c2)c2sc(-c3ccccc3)cc2n1 | 20.5* | -2.2 | 11.7 | 8.0 | -5.4 | 2.5
CCc1cc(/C(Cc2ccccn2)=N\O)c(O)cc1O | 19.4* | -1.1 | 2.8 | -2.9 | -8.9 | 21.8*
CCOC(=O)[C@]12CCCC=C1N(Cc1cccc3ccccc13)C(=O)[C@H](CC(=O)NCCc1ccccc1OC)C2 | 53.0* | 6.3 | -28.0 | 11.5 | -8.2 | -6.5
Nc1sccc1C(=O)NCCN1CCOCC1 | 19.1* | 9.7 | 10.8 | 1.1 | 0.3 | 2.4
Clc1ccc(CSc2ncnc3c2ncn3C2CCCCO2)cc1 (stereo unspecified) | 0.2 | -4.6 | -5.2 | 0.4 | -2.2 | .
C[C@H](CO)N1C[C@H](C)[C@H](CN(C)S(=O)(=O)c2cccs2)Oc2ccc(NC(=O)Nc3ccc4c(c3)OCO4)cc2CC1=O | 20.9* | -2.1 | 4.0 | 13.0 | -2.7 | 2.5
O=C(NC(Cc1ccccc1)C(=O)O)/C(=C\c1ccco1)NC(=O)c1ccccc1 (stereo unspecified) | 5.9 | 14.8 | 12.0 | 12.6 | 8.2 | .
SMILES | SIAE primary | PRMT1 FP inh | ABHD4 inh | rCAG RNA binder | TCR CD3 inh | SIAE inh conf
COc1ccc(/C=C/C(=O)NC(=S)NNC(=O)c2cnccn2)cc1 | -3.1 | 5.5 | 17.3 | 4.3 | 7.1 | .
Cc1ccc2c(c1)C1CS(=O)(=O)N(CCc3ccccc3)C(=O)N1C2 (stereo unspecified) | -1.5 | 6.9 | -8.8 | 7.9 | . | .
NC(=O)c1nsc(C(=O)N(Cc2ccccc2Cl)C(C(=O)NCC2CCCO2)c2ccc(O)cc2)c1N (stereo unspecified) | 19.7* | 1.5 | -0.4 | -0.4 | -1.0 | -0.3
COc1ccccc1NC(=S)NCc1ccc(Cl)cc1 | 17.7* | 0.5 | 6.8 | -1.5 | 2.9 | -1.3
COc1ccc(OC)c(S(=O)(=O)NCC(c2ccco2)N2CCc3ccccc32)c1 (stereo unspecified) | 17.7* | -2.2 | 0.7 | 2.4 | 7.4 | 6.4
O=C1CSc2ccc(C(=O)N3CCCC(C(=O)N4CCCN(Cc5ccccc5)CC4)C3)cc2N1 (stereo unspecified) | 10.7 | -7.3 | -1.8 | 2.1 | . | .
Nc1[nH]c(C(=O)c2ccccc2)c(-c2ccc(Br)cc2)c1C(=O)c1ccccc1 | -5.3 | 0.1 | 8.0 | 8.6 | 6.7 | .
COCCNC(=O)C[C@H]1CC[C@H]2[C@@H](COc3ccc(NS(=O)(=O)c4ccc(Cl)cc4)cc3C(=O)N2C)O1 | -2.3 | -0.3 | 8.1 | 0.5 | . | .
O=C(N/N=C\c1ccccn1)c1cccc(C(=O)N/N=C\c2ccccn2)n1 | 20.9* | -5.7 | -5.2 | -2.8 | 18.4 | 21.3*
O=C1CN(C(=O)CSc2ccccn2)c2ccccc2N1 | 8.6 | -3.2 | 4.8 | 4.1 | 2.4 | .
CCCCSc1nc2c(cc1C#N)CCC2 | 4.4 | 0.5 | -1.7 | 0.6 | 2.6 | .
CCCc1c(C(=O)NNc2ccccc2OC)cnn1-c1ccccc1 | 18.2* | -2.8 | 2.9 | -3.4 | -6.4 | 2.9
Clc1ccc(N/N=C/c2ccncc2)cc1Cl | 23.8* | 0.0 | 6.6 | 6.8 | 2.6 | 18.9*
CCC1CCc2c(sc(NC(=O)c3ccco3)c2C(N)=O)C1 (stereo unspecified) | -10.4 | 0.3 | -5.8 | 11.8 | 2.0 | .
COC(=O)[C@]12C[C@H](CC(=O)NCc3cccc(C(F)(F)F)c3)C(=O)N(Cc3ccccc3)C1=C[C@H](C(C)(C)C)O[C@@H]2C | 27.5* | 2.0 | -3.5 | 3.0 | 0.6 | -1.7
Cc1noc(C(=O)Nc2cccnc2)c1Cl | 17.5* | -2.3 | 3.1 | 2.4 | -5.2 | -1.9
Cc1[nH]c2ccccc2c1/C=N/Nc1nc2ccccc2[nH]1 | 32.3* | -5.6 | 24.2 | 12.0 | -1.5 | 36.8*
Cc1ccc(/C=N/Nc2nc3ccccc3[nH]2)s1 | 16.2 | 1.0 | 24.6 | 2.0 | -0.9 | .
COc1ccc(NC(=O)CN2C(=O)C(C)Oc3ccccc32)cc1 (stereo unspecified) | -3.5 | -4.5 | 5.0 | -3.0 | -0.7 | .
COc1ccc2[nH]cc(C(C)c3ccccc3O)c2c1 (stereo unspecified) | 5.0 | 3.0 | 3.9 | 5.2 | . | .
COC1=C(Br)C(=O)c2ncccc2C1=O | 22.1* | 1.7 | 10.8 | 4.8 | 2.6 | -1.0
CCOc1ncccc1C(=O)N1CCN(S(=O)(=O)c2ccc3c(c2)OCCO3)CC1 | 21.9* | -2.2 | -1.6 | -1.4 | 8.0 | -2.9
C(=N\Nc1nc2ccccc2[nH]1)/c1c[nH]c2ccccc12 | 20.6* | 1.1 | 13.6 | 11.3 | 4.4 | 32.6*
CCOc1cc(/C=N/n2c(COc3ccccc3)n[nH]c2=S)ccc1O | 4.6 | 4.9 | 4.1 | 9.4 | 6.2 | .
